These results are taken from ChEMBL document CHEMBL1687940, “Quinazoline sulfonamides as dual binders of the proteins B-cell lymphoma 2 and B-cell lymphoma extra long with potent proapoptotic cell-based activity” (J Med Chem, 2011).

Assay [1] deals with T1, Bcl-2-like protein 1 (Homo sapiens, UniProt Q07817). Description: Displacement of biotinylated Bim-BH3 from GST-tagged Bcl-Xl by AlphaScreen competitive assay. The procedure, abridged: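 Titration into a mix of GST-tagged Bcl-xL ΔC25 (0.6 nM final) and biotinylated Bim BH3-26 peptide (5.0 nM final), with anti-GST acceptor and streptavidin donor beads (15 μg/mL each). Protein–acceptor and peptide–donor pairs were preincubated 30 min, then added in turn, 4 h at room temperature. DMSO 1.0% final.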
(In general: Alpha assays give light when donor and acceptor beads are brought close together.)

Assay [2] relates to MEF. Put plainly: Cytotoxicity against mouse mcl-1 deficient MEF cells after 24 hrs by Cell titer glo assay in presence of 10% serum. Type of assay: functional, cell-based. Summed up:
(§1)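 Wild-type (mcl-1 fl/fl) or Mcl-1-deficient mouse embryonic fibroblasts kept in high-glucose DME with asparagine, 2-mercaptoethanol and 10% FCS. Exposed to compound 24 h in medium with 1% or 10% FCS. […] Means ± SEM of three independent experiments.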
(In general: In ATP-based viability assays light output follows the ATP content of the culture.)

Assay [3] relates to MEF. Put plainly: Cytotoxicity against mouse mcl-1 deficient MEF cells after 24 hrs by Cell titer glo assay in presence of 1% serum. Type of assay: functional, cell-based. The procedure, abridged:
as §1

In assay [4] the target is T1, Bcl-2-like protein 1. Description: Binding affinity to Bcl-Xl assessed as association rate constant by surface plasmon resonance assay. The procedure, abridged: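 Biacore SPR direct binding. Anti-GST antibody amine-coupled to CM5 chip (~10000 RU); GST-Bcl-xL captured (~1200 RU), fresh protein each cycle. Compound series injected at 90 μL/min, 25 °C; association 95 s, dissociation 240 s. Phosphate/NaCl/EDTA/Tween buffer with 5% DMSO, pH 7.4. Double referencing and DMSO solvent correction; fit to one-to-one model with mass transport for k_a, k_d.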

In assay [5] the test system is MEF. Put plainly: Cytotoxicity against mouse MEF cells expressing mcl-1 fl/fl after 24 hrs by Cell titer glo assay in presence of 10% serum. Type of assay: functional, cell-based. The procedure, abridged:
as §1

Assay [6] concerns MEF. Description: Cytotoxicity against mouse mcl-1 deficient MEF cells after 24 hrs by Cell titer glo assay in presence of 10% fetal bovine serum. Type of assay: functional, cell-based. Summed up:
as §1

Assay [7] relates to MEF. Description: Cytotoxicity against mouse MEF cells expressing mcl-1 fl/fl after 24 hrs by Cell titer glo assay in presence of 1% serum. Type of assay: functional, cell-based. The procedure, abridged: as §1
Assay [8] has as its system MEF. Put plainly: Cytotoxicity against mouse MEF cells expressing mcl-1 fl/fl at 10 uM after 24 hrs by Cell titer glo assay in presence of 10% fetal bovine serum. Type of assay: functional, cell-based.
Assay [9] has as its target Apoptosis regulator Bcl-2 (Homo sapiens, UniProt P10415). Put plainly: Displacement of wild type mBimBH3 from human Bcl-2 by solution competition assay.
For a further assay, the system named is NCI-H889. Put plainly: Cytotoxicity against human NCI-H889 after 48 hrs by MTS assay in presence of 10% human serum. Type of assay: functional, cell-based. Particulars: NCI-H889, 48 h. The procedure, abridged:
(§2)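 Treated 48 h in medium with 10% human serum. Each concentration run in duplicate, at least three separate times. Viability read by MTS proliferation assay.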
(Formazan colour is commonly taken as a measure of viable cells.)

The nature of assay [10]: Cytotoxicity against human NCI-H146 after 48 hrs by MTS assay in presence of 10% human serum. The following applies: NCI-H146, 48 h. Type of assay: functional. The procedure, abridged:
as §2

The next assay relates to NCI-H1963. Description: Cytotoxicity against human NCI-H1963 after 48 hrs by MTS assay in presence of 10% human serum. Type of assay: functional, cell-based. The following applies: NCI-H1963, 48 h. The procedure, abridged:
as §2

The next assay deals with T2, Bcl-2-like protein 2 (Homo sapiens, UniProt Q92843).
T2 sequence (Q92843 whole entry): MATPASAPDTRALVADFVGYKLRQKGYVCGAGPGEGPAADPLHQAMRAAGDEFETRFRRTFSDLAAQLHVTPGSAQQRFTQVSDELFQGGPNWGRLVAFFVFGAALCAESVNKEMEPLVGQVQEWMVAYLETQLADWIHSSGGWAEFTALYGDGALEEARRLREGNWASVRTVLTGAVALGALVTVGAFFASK
Description: Displacement of wild type mBimBH3 from human Bcl-w by solution competition assay.

Assay [11] addresses Induced myeloid leukemia cell differentiation protein Mcl-1 (Homo sapiens, UniProt Q07820). Put plainly: Displacement of wild type mBimBH3 from Mcl-1 by solution competition assay.
Assay [12] has as its system MEF. Description: Cytotoxicity against mouse MEF cells expressing mcl-1 fl/fl after 24 hrs by Cell titer glo assay in presence of 10% fetal bovine serum. Type of assay: functional, cell-based. Summed up:
as §1

Calls of active or inactive are those of the source. The calls are words filed in the database; no cut-off is given here.

One may read the IC50 as the concentration needed to halve the response being measured. A word on the EC50: it is the concentration giving half of the maximal effect.

T1 sequence (Q07817 whole entry): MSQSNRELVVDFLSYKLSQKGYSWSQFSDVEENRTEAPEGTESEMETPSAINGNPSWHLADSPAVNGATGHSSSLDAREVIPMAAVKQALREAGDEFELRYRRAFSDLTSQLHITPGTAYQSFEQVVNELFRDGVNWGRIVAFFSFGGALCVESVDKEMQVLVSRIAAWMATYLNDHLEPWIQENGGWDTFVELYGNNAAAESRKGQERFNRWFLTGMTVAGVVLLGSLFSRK
Apoptosis regulator Bcl-2, sequence (P10415 whole entry): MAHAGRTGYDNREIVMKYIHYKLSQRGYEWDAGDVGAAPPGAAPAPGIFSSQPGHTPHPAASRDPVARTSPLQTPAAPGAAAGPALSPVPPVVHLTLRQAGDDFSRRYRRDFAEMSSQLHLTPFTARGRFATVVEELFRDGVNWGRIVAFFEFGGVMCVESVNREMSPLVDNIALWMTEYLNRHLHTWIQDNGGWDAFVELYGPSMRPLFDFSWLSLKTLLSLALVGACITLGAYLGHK
Induced myeloid leukemia cell differentiation protein Mcl-1, sequence (Q07820 whole entry): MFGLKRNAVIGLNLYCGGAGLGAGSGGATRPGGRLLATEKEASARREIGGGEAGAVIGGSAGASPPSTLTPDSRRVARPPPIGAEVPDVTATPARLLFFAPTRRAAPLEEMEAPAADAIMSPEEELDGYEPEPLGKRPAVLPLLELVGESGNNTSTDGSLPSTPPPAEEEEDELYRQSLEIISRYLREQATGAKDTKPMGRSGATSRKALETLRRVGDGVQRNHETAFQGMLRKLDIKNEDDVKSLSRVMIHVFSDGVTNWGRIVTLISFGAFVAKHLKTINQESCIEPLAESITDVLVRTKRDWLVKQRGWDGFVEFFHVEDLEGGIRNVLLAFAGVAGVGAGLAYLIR

As to `O=C(NS(=O)(=O)c1ccc(NCCSc2ccccc2)c([N+](=O)[O-])c1)c1ccc(-c2ccc(F)cc2)cc1`, the IC50 at Bcl-2-like protein 1 [1] came out at 1500 nM.
For the compound `CN(C)CC[C@H](CSc1ccccc1)Nc1ccc(S(=O)(=O)NC(=O)c2ccc(N3CCN(Cc4ccccc4-c4ccc(Cl)cc4)CC3)cc2)cc1[N+](=O)[O-]` [ABT 737], the EC50 was 51 nM in the assay on MEF [2]; 2.03 nM in the assay on MEF [3]; above 10000 nM in the assay with MEF [5]; 51 nM with MEF [6]; above 10000 nM in the assay on MEF [7]. The Ka at Bcl-2-like protein 1 [4] was found to be 7.9 ×10⁵ /M/s. For the same compound, the outcome with MEF [8] was inactive.
With `O=S(=O)(Nc1ncnc2cc(N3CCN(Cc4ccccc4-c4ccc(Cl)cc4)CC3)ccc12)c1ccc(N[C@H](CCN2CCOCC2)CSc2ccccc2)c(S(=O)(=O)C(F)(F)F)c1`, the IC50 in assay [9] was 81 nM; at Bcl-2-like protein 2, above 1000 nM; in [11], above 1000 nM. The EC50 in the assay with NCI-H889 was 820 nM; in the assay on MEF [2], 149 nM; in the assay on MEF [3] it was 22.4 nM; in the assay with MEF [5], above 10000 nM; in [10] it was 630 nM; in the assay with NCI-H1963 it was 400 nM. Also, the EC50 in the assay on MEF [7] was above 10000 nM.
Regarding `CC1(C)CCC(c2ccc(Cl)cc2)=C(CN2CCN(c3ccc4c(NS(=O)(=O)c5ccc(N[C@H](CCN6CCOCC6)CSc6ccccc6)c([N+](=O)[O-])c5)ncnc4c3)CC2)C1`, the values for the IC50 (in assay [9]; on Bcl-2-like protein 2; in [11]) were 21 nM, above 1000 nM and above 1000 nM, respectively. Further, the half-maximal effective concentration (EC50) with MEF [2] was 222 nM; with MEF [3], 38 nM; with MEF [5], above 10000 nM; in the assay on MEF [7] it was above 10000 nM.
Take `CN(C)CC[C@H](CSc1ccccc1)Nc1ccc(S(=O)(=O)Nc2ncnc3cc(N4CCN(CC5=C(c6ccc(Cl)cc6)CCC(C)(C)C5)CC4)ccc23)cc1S(=O)(=O)C(F)(F)F`: the IC50 in assay [9] was 5 nM; on Bcl-2-like protein 2, 275 nM; in assay [11] it was above 1000 nM. For the same compound, the EC50 is 37.2 nM in the assay with MEF [2], 11.6 nM in the assay on MEF [3], 5460 nM in the assay on MEF [5] and 2650 nM in the assay with MEF [7].
Take `CC1(C)CCC(c2ccc(Cl)cc2)=C(CN2CCN(c3ccc(C(=O)NS(=O)(=O)c4ccc(N[C@H](CCN5CCOCC5)CSc5ccccc5)c(S(=O)(=O)C(F)(F)F)c4)cc3)CC2)C1` [NAVITOCLAX]: the EC50 with NCI-H889 is 120 nM; in assay [10], 80 nM; in the assay on NCI-H1963 it was 51 nM.
With `CN(C)CC[C@H](CSc1ccccc1)Nc1ccc(S(=O)(=O)Nc2ncnc3cc(N4CCN(Cc5ccccc5-c5ccc(Cl)cc5)CC4)ccc23)cc1[N+](=O)[O-]`, the IC50 in assay [9] was 8.7 nM; at Bcl-2-like protein 2, 440 nM; in [11], above 1000 nM. Besides, the EC50 with NCI-H889 amounted to 210 nM; in the assay on MEF [2], 110 nM; with MEF [3], 40 nM; in the assay with MEF [12], 5800 nM; in the assay on MEF [5], 5820 nM; in assay [10], 610 nM. Also, the results for the EC50 with MEF [6], in the assay on NCI-H1963 and in the assay with MEF [7] were 110 nM, 170 nM and 1680 nM, respectively. Besides, on Bcl-2-like protein 1 [4], the Ka was 1.9 ×10⁵ /M/s.
For the compound `CN(C)CC[C@H](CSc1ccccc1)Nc1ccc(S(=O)(=O)Nc2ncnc3cc(N4CCN(Cc5ccccc5-c5ccc(Cl)cc5)CC4)ccc23)cc1S(=O)(=O)C(F)(F)F`, the figures for the half-inhibitory concentration (IC50) (in assay [9]; at Bcl-2-like protein 2; in [11]) were 13 nM, 245 nM and above 1000 nM, respectively.
Turning to `CC1(C)CCC(c2ccc(Cl)cc2)=C(CN2CCN(c3ccc4c(NS(=O)(=O)c5ccc(N[C@H](CCN6CCOCC6)CSc6ccccc6)c(S(=O)(=O)C(F)(F)F)c5)ncnc4c3)CC2)C1`, the results for the half-inhibitory concentration (IC50) (in assay [9]; on Bcl-2-like protein 2; in [11]) were 84 nM, above 1000 nM and above 1000 nM, respectively. In addition, the EC50 in the assay with MEF [2] is 328 nM; in the assay with MEF [3] it was 37.2 nM; in the assay on MEF [5], above 10000 nM; in the assay on MEF [7], above 10000 nM.
In the case of `CN(C)CC[C@H](CSc1ccccc1)Nc1ccc(S(=O)(=O)Nc2ncnc3cc(N4CCN(CC5=C(c6ccc(Cl)cc6)CCC(C)(C)C5)CC4)ccc23)cc1[N+](=O)[O-]`, the IC50 in [9] was 12 nM; at Bcl-2-like protein 2, 540 nM; in [11], above 1000 nM. Moreover, the concentration for a half-maximal effect (EC50) in the assay on MEF [2] was determined as 61 nM; in the assay on MEF [3] it was 16 nM; in the assay on MEF [5] it was 4300 nM; in the assay on MEF [7], 1610 nM.
For `O=[N+]([O-])c1cc(S(=O)(=O)Nc2ncnc3cc(N4CCN(Cc5ccccc5-c5ccc(Cl)cc5)CC4)ccc23)ccc1N[C@H](CCN1CCOCC1)CSc1ccccc1`, the concentration for half-maximal inhibition (IC50) was 21 nM in [9], above 1000 nM at Bcl-2-like protein 2 and above 1000 nM in assay [11]. In addition, the EC50 with NCI-H889 was 1300 nM; with MEF [2], 190 nM; with MEF [3] it was 24.8 nM; with MEF [5], above 10000 nM; in assay [10], 3700 nM; in the assay on NCI-H1963, 1400 nM. The EC50 in the assay on MEF [7] is above 10000 nM.
